mIAP inh: blocks mouse intestinal alkaline phosphatase | inhibition, % at 10 µM | hit rate 0.2% among 330,000 | purified mouse IAP, CDP-Star luminescence, 30 min;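 active means inhibition of at least 40% at 10 µM in the primary screen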;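 further: plate controls were DMSO with enzyme for no effect and no enzyme wells for full effect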
hIAP block: blocks human intestinal alkaline phosphatase; P09923; purified IAP, CDP-Star luminescence, 30 min; inhibition, % at 10 µM; hit rate 0.12% among 330,000; AID 2544;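 active means inhibition reaching a set limit with compound at 10 µM in the primary screen, cut at about 35% in these data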;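 further: plate controls were DMSO wells with enzyme for no effect and no-enzyme buffer wells for full effect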
Target sequence (P09923 whole entry, looked up): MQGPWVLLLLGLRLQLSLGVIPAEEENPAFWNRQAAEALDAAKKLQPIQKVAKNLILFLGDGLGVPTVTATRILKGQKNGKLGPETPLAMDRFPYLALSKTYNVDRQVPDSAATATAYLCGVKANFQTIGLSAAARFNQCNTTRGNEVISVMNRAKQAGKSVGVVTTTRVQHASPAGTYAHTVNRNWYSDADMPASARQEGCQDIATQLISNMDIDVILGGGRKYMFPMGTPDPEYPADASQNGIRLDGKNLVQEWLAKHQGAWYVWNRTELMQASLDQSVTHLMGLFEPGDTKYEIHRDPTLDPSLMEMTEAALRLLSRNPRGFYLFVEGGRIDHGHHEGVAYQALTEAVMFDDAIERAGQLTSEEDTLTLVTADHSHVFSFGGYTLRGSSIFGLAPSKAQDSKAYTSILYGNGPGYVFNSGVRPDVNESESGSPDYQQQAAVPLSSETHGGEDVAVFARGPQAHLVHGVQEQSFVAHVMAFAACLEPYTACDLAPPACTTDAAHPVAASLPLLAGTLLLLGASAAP
hIAP activ: increases human intestinal alkaline phosphatase activity; P09923; purified human IAP, CDP-Star luminescence, 30 min; active compounds read high; 1 = vehicle-only enzyme, 0 = enzyme-free background; activation factor at 10 µM; hit rate 0.16% among 330,000; AID 2524;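 active means activation factor of the enzyme at least 2-fold when tested at 20 µM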
bIAP activator: intestinal alkaline phosphatase (bovine) activation | AID 1016 | hit rate 0.17% among 200,000 | purified bovine IAP, CDP-star luminescence, 30 min; active compounds read high; fold of DMSO-control signal, blank-subtracted | activation factor at 20 µM;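 active means activation factor of 2 or more at 20 µM, a signal rise over negative controls twice the positive control's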
bIAP inh: blocks bovine intestinal alkaline phosphatase activity. purified bovine IAP, CDP-star luminescence, 30 min. inhibition, % at 20 µM. 190,000 tested, under 10 active;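 active means over 50% inhibition of intestinal alkaline phosphatase at 20 µM in the single-dose screen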
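Assay system – bovine IAP enzyme · Quantity – bovine IAP at 1/65,000,000 final dilution · Detection – CDP-star luminescence signal · Times – 30 min reaction at room temperature · Also added – CDP-star substrate at 30 µM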
mIAP activ: increases mouse intestinal alkaline phosphatase activity | muIAP, CDP-Star luminescence, 30 min; active compounds read high; 1 = vehicle-only enzyme signal, 0 = enzyme-free wells | activation factor at 10 µM | hit rate 0.24% among 330,000;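 active means activation factor of at least 2 at 20 µM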
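also added = chemiluminescent substrate CDP-Star | test system = mouse IAP enzyme | signal = chemiluminescence readout | compound = DMSO-dissolved test compounds | incubation = 30 min at room temperature | benchmarks = DMSO wells, no-enzyme wells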
hIAP act conf: human IAP activation confirmation; shares compounds with hIAP activ; purified IAP, CDP-Star luminescence, 30 min; active compounds read low; activation (%Activity, negative = activation), % at 8.3 µM; hit rate 10% among 880;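 active means at least twofold enzyme activation in any of six single-dose repeats, which the averaged readout prints as negative percent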
mIAP inh confirm: mouse IAP inhibition confirmation. shares compounds with mIAP inh. purified mouse IAP, CDP-Star luminescence, 30 min. inhibition, % at 10 µM. hit rate 4.7% among 11,000;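 active means inhibition of at least 40% at 10 µM in either of the two replicates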;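 further: plate controls were DMSO wells with enzyme for no effect and buffer wells lacking enzyme for full effect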
* marks the source's active call; other numbers are inactive results. Only some compounds are listed: those with a hit (about 0.72% of all), similar ones and a draw of the others.

Results for CN1C(=O)NC(=O)/C(=C/c2ccc([N+](=O)[O-])o2)C1=O ?
mIAP inh: 41.9*; hIAP block: 11.7; hIAP activ: 0.883; mIAP activ: 0.581; mIAP inh confirm: 41.5*

What do the screens show for `O=C(Nc1cccc(Cl)c1)OC1CN2CCC1CC2` (stereo unspecified)?
mIAP inh: -341.8; hIAP block: 6.8; hIAP activ: 0.932; mIAP activ: 4.42*

How did O=C1NC(=O)N(Cc2ccc(F)cc2)C(=O)/C1=C\C=C\c1ccco1 do in these assays?
mIAP inh: 58.9*; hIAP block: 1.4; hIAP activ: 0.986; mIAP activ: 0.411; mIAP inh confirm: 61.2*

What do the screens show for `CN1C(=O)NC(=O)/C(=C\c2ccc([N+](=O)[O-])o2)C1=O`?
mIAP inh: 44.0*; hIAP block: 10.9; hIAP activ: 0.891; bIAP activator: 1; bIAP inh: 2.3; mIAP activ: 0.56; mIAP inh confirm: 56.1*

Results for N#CC(C#N)=Cc1ccc(O)c(O)c1 ?
mIAP inh: 45.9*; hIAP block: 32.6; hIAP activ: 0.674; mIAP activ: 0.541; mIAP inh confirm: 65.9*

Results for CCN(CC)c1ccc(/C=C2/C(=O)NC(=O)N(CC3CCCO3)C2=O)cc1 (stereo unspecified) ?
mIAP inh: 2.9; hIAP block: 8.7; hIAP activ: 0.913; bIAP activator: 1; bIAP inh: 0.6; mIAP activ: 0.971

What do the screens show for `O=C1NC(=O)C2=Cc3ccc(O)cc3OC2(O)N1` (stereo unspecified)?
bIAP activator: 1; bIAP inh: -1.2

What do the screens show for `O=C1NC(=O)N(c2ccccc2)C(=O)/C1=C\c1ccc([N+](=O)[O-])o1`?
mIAP inh: 46.8*; hIAP block: -16.1; hIAP activ: 1.16; mIAP activ: 0.532; mIAP inh confirm: 59.1*

Results for NS(=O)(=O)c1ccc(-c2ccc(C=C3C(=O)NC(=O)NC3=O)o2)cc1 ?
mIAP inh: 64.5*; hIAP block: 7.3; hIAP activ: 0.927; mIAP activ: 0.355

What do the screens show for `COC(=O)C1=C(N)Oc2cc(C)oc(=O)c2C12C(=O)Nc1ccccc12` (stereo unspecified)?
mIAP inh: -8.3; hIAP block: 6.4; hIAP activ: 0.936; bIAP activator: 1; bIAP inh: -2.1; mIAP activ: 1.08

What do the screens show for `COC1=CC(=O)[C@]2(C=C1OC)OC[C@@H]1Oc3c(ccc4c3C=CC(C)(C)O4)C(=O)[C@@H]12`?
mIAP inh: 5.7; hIAP block: 9.8; hIAP activ: 0.902; mIAP activ: 0.943

Results for CCN(CC)c1ccc(/C=C2\C(=O)NC(=O)N(Cc3ccco3)C2=O)cc1 ?
mIAP inh: 49.3*; hIAP block: 4.8; hIAP activ: 0.952; bIAP activator: 0.9; bIAP inh: 13.7; mIAP activ: 0.507; mIAP inh confirm: 53.2*

What do the screens show for `Cc1ccc(/C=C2/C(=O)NC(=O)N(C)C2=O)cc1`?
mIAP inh: 1.2; hIAP block: -13.4; hIAP activ: 1.13; bIAP activator: 1; bIAP inh: -4.7; mIAP activ: 0.988

What do the screens show for `CN1C(=O)NC(=O)/C(=C/c2ccc([N+](=O)[O-])s2)C1=O`?
mIAP inh: 46.1*; hIAP block: -0.5; hIAP activ: 1; mIAP activ: 0.539; mIAP inh confirm: 44.9*

Results for O=C(O)Cn1cc(/C=C2\C(=O)NC(=O)N(Cc3ccco3)C2=O)c2ccccc21 ?
mIAP inh: 56.9*; hIAP block: 0.8; hIAP activ: 0.992; bIAP activator: 1.1; bIAP inh: -8.4; mIAP activ: 0.431; mIAP inh confirm: 57.9*

What do the screens show for `CN(C)P(=O)(CCl)Nc1ccccc1` (stereo unspecified)?
mIAP inh: -4.9; hIAP block: -4.4; hIAP activ: 1.04; bIAP activator: 1; bIAP inh: 0.2; mIAP activ: 1.05

What do the screens show for `CN(C)CCOC(=O)c1cn(Cc2ccccc2)c2ccccc12`?
mIAP inh: 1.2; hIAP block: -33.6; hIAP activ: 1.34; bIAP activator: 1.1; bIAP inh: -8.1; mIAP activ: 0.988

What do the screens show for `CNS(=O)(=O)c1ccc(-c2ccc(C=C3C(=O)NC(=O)NC3=O)o2)cc1`?
mIAP inh: 19.1; hIAP block: 9.3; hIAP activ: 0.907; mIAP activ: 0.809

How did O=C1NC(=O)N(Cc2ccccc2)C(=O)/C1=C\c1ccco1 do in these assays?
mIAP inh: 7.1; hIAP block: 8.8; hIAP activ: 0.912; bIAP activator: 1.1; bIAP inh: -13.7; mIAP activ: 0.929

How did COc1ccc(NC(=S)NC(NC(=O)CF)C(Cl)(Cl)Cl)cc1[N+](=O)[O-] (stereo unspecified) do in these assays?
mIAP inh: 9.2; hIAP block: -5.4; hIAP activ: 1.05; bIAP activator: 0.9; bIAP inh: 7.2; mIAP activ: 0.908

Results for CN1C(=O)C(=Cc2ccc(N3CCCCCC3)o2)C(=O)N(C)C1=S ?
mIAP inh: 43.1*; hIAP block: 0.8; hIAP activ: 0.992; bIAP activator: 0.7; bIAP inh: 27.3; mIAP activ: 0.569

What do the screens show for `COC(=O)Cn1cc(/C=C2\C(=O)NC(=O)N(c3ccccc3)C2=O)c2ccccc21`?
mIAP inh: 1.6; hIAP block: 36.8*; hIAP activ: 0.632; mIAP activ: 0.984; hIAP act conf: 33.9

Results for Nc1ncc([N+](=O)[O-])s1 ?
mIAP inh: 42.9*; hIAP block: -17.2; hIAP activ: 1.17; mIAP activ: 0.571

Results for O=C1NC(=O)N(c2ccccc2)C(=O)/C1=C\c1ccc([N+](=O)[O-])s1 ?
mIAP inh: 41.1*; hIAP block: 2.2; hIAP activ: 0.978; mIAP activ: 0.589; mIAP inh confirm: 53.1*

How did CC(C)(C)c1cc(C=C(C#N)C#N)cc(C(C)(C)C)c1O do in these assays?
mIAP inh: 24.1; hIAP block: 20.2; hIAP activ: 0.798; mIAP activ: 0.759

How did COc1ccc(OC)c(N2C(=O)NC(=O)/C(=C\c3ccc([N+](=O)[O-])s3)C2=O)c1 do in these assays?
mIAP inh: 27.6; hIAP block: 15.9; hIAP activ: 0.841; bIAP activator: 1; bIAP inh: -1.7; mIAP activ: 0.724

Results for CCOC(=O)CN1C(=O)C2(C(C#N)=C(N)Oc3ccccc32)C(C(=O)OC)=C1C (stereo unspecified) ?
mIAP inh: -3.0; hIAP block: -7.3; hIAP activ: 1.07; bIAP activator: 0.9; bIAP inh: 8.2; mIAP activ: 1.03

Screening results from PubChem.
